Reference: ChEMBL document CHEMBL1138302, “Diaryl dihydropyrazole-3-carboxamides with significant in vivo antiobesity activity related to CB1 receptor antagonism: synthesis, biological evaluation, and molecular modeling in the homology model” (J Med Chem, 2007)

System: Rattus norvegicus
Assay: Inhibition of sucrose intake in Zucker fa/fa rat at 10 mg/kg, po after 4 hrs
Assay type: functional
Conditions: for inhibition in vivo at 10 mg/kg: Rattus norvegicus, Zucker, po, 4 h
How it was run: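 Female Zucker fa/fa rats (10-12 weeks, 300-350 g) trained six consecutive days on 5% sucrose with food and water withdrawn; day 7 randomized (n=6), dosed orally 10 mg/kg in 0.5% carboxymethylcellulose (2 mL/kg), exposed to sucrose 1 h later for 4 h. Consumption measured; % inhibition vs vehicle control; one-way ANOVA with Dunnett's test.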

SMILES	inhibition in vivo at 10 mg/kg [%]	Inhibition [%]
Cc1ccc(C2CC(C(=O)NN3CCOCC3)=NN2c2ccc(Cl)cc2Cl)s1 (stereo unspecified)	9.3	
O=C(NN1CCOCC1)C1=NN(c2ccc(Cl)cc2Cl)C(c2cccs2)C1 (stereo unspecified)	3	
O=C(NN1CCCCC1)C1=NN(c2ccc(Cl)cc2Cl)C(c2ccc(Cl)cc2)C1 (stereo unspecified)	23.6	
CN1CCN(NC(=O)C2=NN(c3ccc(Cl)cc3Cl)C(c3ccc(Cl)cc3)C2)CC1 (stereo unspecified)	22.6	
O=C(NN1CCOCC1)C1=NN(c2ccccc2)C(c2ccc(Cl)cc2)C1 (stereo unspecified)	0.5	
O=C(NN1CCOCC1)C1=NN(c2ccccc2)C(c2ccccc2)C1 (stereo unspecified)	11.9	
O=C(NN1CCOCC1)C1=NN(c2ccc(Cl)cc2Cl)C(c2ccccc2)C1 (stereo unspecified)	31.9	
CCCCOc1ccc(C2CC(C(=O)NN3CCOCC3)=NN2c2ccc(Cl)cc2Cl)cc1 (stereo unspecified)	18.1	
O=C(NN1CCOCC1)C1=NN(c2ccc(Cl)cc2Cl)C(c2ccc3c(c2)OCO3)C1 (stereo unspecified)	17	
O=C(NN1CCOCC1)C1=NN(c2ccc(Cl)cc2Cl)C(c2ccco2)C1 (stereo unspecified)	15.1	
O=C(NN1CCOCC1)C1=NN(c2ccc(Cl)cc2Cl)C(c2ccc(Br)cc2)C1 (stereo unspecified)	24.2	
O=C(NN1CC2CCCC2C1)C1=NN(c2ccc(Cl)cc2Cl)C(c2ccc(Cl)cc2)C1 (stereo unspecified)	3.6	
O=C(NN1CCCCCC1)C1=NN(c2ccc(Cl)cc2Cl)C(c2ccc(Cl)cc2)C1 (stereo unspecified)	8.4	
O=C(NN1CCCC1)C1=NN(c2ccc(Cl)cc2Cl)C(c2ccc(Cl)cc2)C1 (stereo unspecified)	2.5	
O=C(NN1CCOCC1)C1=NN(c2ccc(Cl)cc2Cl)C(c2ccc(Cl)cc2)C1.O=C(O)C(=O)O (stereo unspecified)		20.4
O=C(NN1CCOCC1)C1=NN(c2ccc(Cl)cc2Cl)C(c2ccc(Cl)s2)C1 (stereo unspecified)	16.7	
